This is a sample that favours compounds with a hit; in the whole collection about 1.8% have one here.
STEP block = STEP phosphatase inhibitors, primary screen, biochemical, fluorescence intensity, uHTS. Tyrosine-protein phosphatase non-receptor type 5 (Homo sapiens), P54829. recombinant STEP, OMFP fluorogenic substrate. inhibition, % at 20 µM. hit rate 0.25% among 360,000;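 active means inhibition at 20 µM, scaled per plate between control wells, above about 37%, limit read from the data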;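 further: 0% = DMSO with enzyme and substrate and 100% = substrate only without enzyme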
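Measure: Control-normalized % inhibition with plate pattern correction | Test system: STEP phosphatase, cell-free reaction | Medium: pH 6.0 Bis-Tris with DTT and Tween 20 | Technique: Fluorescence, 480/540 nm | Times: Reaction 20 min, ambient temperature | Doses: Single compound dose of 20 µM, 1% DMSO final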
Scp-1 inhibitor = Scp-1 phosphatase inhibitors, primary screen, biochemical, colorimetric, uHTS | Recombinant Scp1, phosphopeptide, malachite green phosphate absorbance | hit rate 0.88% among 340,000 | AID 493091, 2011 | inhibition, % at 20 µM | Carboxy-terminal domain RNA polymerase II polypeptide A small phosphatase 1 (Homo …;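 active means inhibition above about 50% at 20 µM, limit read from the data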;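 further: plate controls were DMSO wells with enzyme for no effect and wells lacking enzyme for full effect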
Target sequence (Q9GZU7 76-261 limits assumed): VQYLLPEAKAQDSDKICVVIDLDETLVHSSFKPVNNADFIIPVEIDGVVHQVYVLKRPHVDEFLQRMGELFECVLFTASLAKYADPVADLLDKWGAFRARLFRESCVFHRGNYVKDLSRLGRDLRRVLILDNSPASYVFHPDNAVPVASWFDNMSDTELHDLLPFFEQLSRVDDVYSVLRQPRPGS
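assay system = SCP-1 phosphatase catalytic domain, residues 76-261 | buffer or medium = 50 mM Tris acetate pH 5.5, 0.005% Tween-20, 10 mM MgCl2 | incubation = enzyme reaction 45 min at room temperature, colour 5 min, stabilisation 30 min | signal = Phosphate-binding colour reagent, absorbance read at 630 nm | measure = % inhibition at 20 µM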
DNMT1 block = human DNMT1 methyltransferase inhibitors, primary screen, biochemical, molecular beacon, fluorescence, HinP1I cleavage, uHTS; hit rate 0.83% among 360,000; inhibition (reported as % activation of signal), % at 10 µM; DNA (cytosine-5)-methyltransferase 1 (Homo sapiens), P26358; AID 588458, 2011; in the data active means inhibition above about 50%
LMPTP inh = LMPTP phosphatase inhibitors, primary screen, biochemical, fluorescence intensity, uHTS. Low molecular weight phosphotyrosine protein phosphatase (Homo sapiens), P24666. recombinant LMPTP-A, OMFP fluorogenic substrate. inhibition, % at 20 µM. hit rate 0.22% among 360,000. AID 651560, 2012;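 active means compounds that cut the enzyme signal by at least half of the control window in the single-dose screen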;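 further: plate controls were DMSO wells with enzyme plus substrate for no effect and substrate without enzyme for full effect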
Target sequence (P24666 whole entry, looked up): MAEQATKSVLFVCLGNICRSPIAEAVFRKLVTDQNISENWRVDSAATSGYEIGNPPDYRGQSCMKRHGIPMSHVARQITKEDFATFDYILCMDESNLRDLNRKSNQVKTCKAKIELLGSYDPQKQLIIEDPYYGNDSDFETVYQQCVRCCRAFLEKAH
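Test system: LMPTP-A phosphatase enzyme. Amount: LMPTP-A at 0.625 nM final in the reaction. Reagent: OMFP substrate, 400 µM final. Times: 50 min at room temperature. Signal: endpoint fluorescence intensity from OMFP dephosphorylation. Read-out basis: % inhibition. Benchmarks: no-enzyme and uninhibited controls.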
HKDC1 inh = HKDC1 hexokinase inhibitors, primary screen, biochemical, fluorescence, uHTS; Q2TB90; recombinant HKDC1, G6PDH/diaphorase resazurin coupled fluorescence; inhibition, % at 20 µM; hit rate 0.16% among 340,000; AID 493160, 2011;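 active means inhibition above about 35% when tested at 20 µM, limit read from the data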;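 further: plate controls were DMSO wells with enzyme for no effect and DMSO wells lacking enzyme for full effect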
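Test system: HK5 enzyme. Quantity: 5 µg/mL HK5 final. Reagent: glucose and ATP substrates. Schedule: 90 min reaction incubation at room temperature, dark. Technique: resazurin-to-resorufin fluorescence via G6PDH and diaphorase coupling, 525/613 nm. Control set: DMSO wells with and without enzyme mix.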
SUMO1-SIM PPI = modulators of SUMO1 protein-protein interactions, primary screen, biochemical, uHTS. SUMO1 binding to a labelled peptide, TR-FRET, 1 h. inhibition, % at 20 µM. hit rate 0.33% among 360,000; in the data active means inhibition above about 37%
Target sequence (P63165 whole entry, looked up): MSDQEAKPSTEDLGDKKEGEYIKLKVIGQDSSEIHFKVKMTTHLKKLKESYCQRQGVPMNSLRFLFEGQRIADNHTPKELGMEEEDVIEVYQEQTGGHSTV
Scp-1 conf = Scp-1 phosphatase inhibitors, retest, confirmation, biochemical, colorimetric, single concentration; shares compounds with Scp-1 inhibitor; recombinant SCP-1 catalytic domain, phosphate release, malachite green absorbance; inhibition, % at 20 µM; hit rate 61% among 2,500;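 further: plate controls were DMSO with enzyme for no effect and buffer wells lacking enzyme for full effect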
Scp-1 MG ctr = colorimetric readout interference by compounds, confirmation, artefact control for Scp-1 inhibitor project, biochemical, single concentration | AID 540313, 2011 | Colorimetric interference counterscreen, malachite green absorbance 630 nm | shares compounds with Scp-1 inhibitor | 2,500 tested, under 10 active | apparent inhibition (interference), % at 20 µM;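 further: compounds added after enzyme reaction finished so only phosphate colour detection is probed; plate controls were DMSO wells with completed Scp-1 reaction for no effect and substrate wells lacking enzyme for full effect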
Scp1 DSF = Scp-1 binding by thermal shift, confirmation, orthogonal assay for Scp-1 inhibitor project, biophysical, differential scanning fluorimetry | shares compounds with Scp-1 inhibitor | Recombinant SCP1, Sypro Orange thermal shift Tm | thermal shift relative to vanadate control, % at 40 µM | hit rate 25% among 1,500;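 active means substances whose mean melting-temperature shift, as a percentage of the reference inhibitor's shift, reaches about 5.3%, limit read from the data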;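 further: 0% = Tm of DMSO wells and 100% = Tm with sodium orthovanadate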
* hit, by the source's call; x = not tested or not shown.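 How the source made its calls, unless noted: active means inhibition of at least 30% at 20 µM; inactive means the rest.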

SMILES	STEP block	Scp-1 inhibitor	DNMT1 block	LMPTP inh	HKDC1 inh	SUMO1-SIM PPI	Scp-1 conf	Scp-1 MG ctr	Scp1 DSF
Cc1[nH]c2ccccc2c1N=Nc1cc(C(=O)O)cc(C(=O)O)c1	4	52*	4	1	-3	-14	-7	-19	x
O=C(COc1ccccc1)NC1C(=O)N2C(C(=O)O)=C(Cl)CSC12 (centres undefined)	5	40	1	-1	-4	4	x	x	x
Cc1ccc(-c2csc(C3=C(O)CN(NC(=O)c4ccco4)C3=N)n2)cc1	12	51*	21	41	4	5	35*	-2	-12
C/C(=N/NS(=O)(=O)c1ccc(CC(C)C)cc1)c1ccncc1	1	4	2	-1	2	8	x	x	x
Cc1nc2cc(OC3(C)CCN(Cc4ccc(OC(F)(F)F)cc4)C3)ccc2s1 (centres undefined)	-2	x	14	2	x	-1	x	x	x
Cc1nc(CNC(=O)c2ccccc2OC2CCN(S(C)(=O)=O)CC2)cs1	-2	61*	1	-1	0	1	-29	-21	x
COc1ccc(NC(=O)CSc2ncnc3sc(C)cc23)cc1	1	-4	-1	-1	-2	2	x	x	x
O=C(O)c1ccccc1-c1ccc(/C=C2\SC(=O)N(c3ccccc3)C2=O)o1	10	26	14	1	9	-12	x	x	x
CC(C)c1ccc(NS(=O)(=O)c2ccc3c(c2)oc(=O)n3C)cc1	0	-13	-1	1	-4	4	-20	-23	x
CC1=C(C(=O)N(C(C)C)C(C)C)CC(CC(=O)NCCN2CCOCC2)C(=O)N1CCC1=CCCCC1 (centres undefined)	1	x	1	-1	x	2	x	x	x
Cc1cccc(CN(CC(=O)N/N=C/c2ccco2)S(=O)(=O)c2ccc(Cl)cc2)c1	3	58*	37	2	-1	3	48*	-16	4
CSc1ccccc1NC(=O)C1(C)CCN1C(=O)Cc1ccc(-c2ccccc2)cc1 (centres undefined)	4	x	-3	7	x	0	x	x	x
COc1ccc(/C=N/NC(=O)c2ccc3c(c2)OCO3)cc1	-1	-7	1	0	-1	-4	x	x	x
CN(C)c1cccc(N=C2C=C(N3CCOCC3)CC(C)(C)C2)c1	-3	99*	-3	-2	-3	-3	79*	-18	-10
C[C@H](NC(=O)c1ccco1)C(=O)NNC(=O)c1ccc(F)cc1	-3	99*	1	0	-5	-2	0	-10	x
O=C(/C=C/c1ccco1)N1CCc2ccccc21	3	-1	4	2	15	-13	x	x	x
Cn1c(N)c(C(=O)COC(=O)C2Cc3ccccc3CN2S(C)(=O)=O)c(=O)n(C)c1=O (centres undefined)	-1	x	-2	3	x	13	x	x	x
